Experimental findings from ChEMBL document CHEMBL3351834, “Jalapinoside, a macrocyclic bisdesmoside from the resin glycosides of Ipomea purga, as a modulator of multidrug resistance in human cancer cells” (J Nat Prod, 2015) are described below.

One may read the IC50 as the concentration that gives 50% inhibition.

Values after ≈ are worked out from the molar mass of the structure shown.

In experiment [1] the test system is MCF7. Description: Cytotoxicity against human MCF7 cells assessed as growth inhibition after 72 hrs by SRB assay. The conditions noted are these: MCF7, 72 h. The experiment is classed as functional, cell-based. An outline of the steps: (§1)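 SRB assay. Log-phase cells, RPMI 1640 + 10% FBS, treated in triplicate with test samples at 0.2−25 μg/mL, 72 h at 37 °C, 5% CO2, static conditions. IC50 (50% inhibition of control growth) read from a semilog plot of concentration (μg/mL) against % growth inhibition. Resistant subline kept in 0.192 μg/mL vinblastine; a vinblastine-free stock also maintained.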
Background: The SRB assay estimates cell density from bound dye.

In experiment [2] the test system is MCF7. Description: Cytotoxicity against human MCF7 cells assessed as growth inhibition after 72 hrs by SRB assay in presence of vinblastine. The experiment is classed as functional, cell-based. The conditions noted are these: MCF7, 72 h. An outline of the steps: as §1
In experiment [3] the test system is MCF7. Nature of the experiment: Cytotoxicity against vinblastin-sensitive human MCF7 cells assessed as growth inhibition after 72 hrs by SRB assay. The experiment is classed as functional, cell-based. Conditions: MCF7, 72 h. An outline of the steps:
as §1

In experiment [4] the test system is MCF7. Nature of the experiment: Reversal of multidrug-resistance in human MCF7 cells assessed as reduction in vinblastine IC50 at 25 ug/ml relative to IC50 vinblastine alone. The class given is functional. An outline of the steps: (§2)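 Modulation by SRB assay. MCF-7 or MCF-7/Vin cells exposed 72 h to vinblastine (0.000 64−10 μg/mL) with or without glycolipid at 25 or 5 μg/mL (water−DMSO 9:1). Vinblastine IC50 taken from a semilog growth-inhibition plot. Reserpine 5 μg/mL as reference modulator. Reversal fold = IC50 of vinblastine alone ÷ IC50 with test compound.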

The test system of experiment [5] is MCF7. Description: Reversal of multidrug-resistance in human MCF7 cells in presence of vinblastine assessed as reduction in vinblastine IC50 at 25 ug/ml relative to IC50 vinblastine alone. The class given is functional. An outline of the steps: as §2
The subject of experiment [6] is MCF7. Description: Reversal of multidrug-resistance in vinblastin-sensitive human MCF7 cells assessed as reduction in vinblastine IC50 at 25 ug/ml relative to IC50 vinblastine alone. The experiment is classed as functional. Put shortly:
as §2

In the case of `COC(=O)[C@H]1[C@H]2C[C@@H]3c4[nH]c5cc(OC)ccc5c4CCN3C[C@H]2C[C@@H](OC(=O)c2cc(OC)c(OC)c(OC)c2)[C@@H]1OC` [RESERPINE], the IC50 with MCF7 [1] was 0.037 µg/mL (≈ 0.0608 µM); in the experiment with MCF7 [2], 0.31 µg/mL; in the experiment on MCF7 [3], 0.003 µg/mL (≈ 0.00493 µM).

As to `CCCCCCCCCCCC(=O)O[C@H]1[C@@H](O)[C@@H](C)O[C@@H](O[C@@H]2[C@@H](O[C@@H]3O[C@H](CO)[C@@H](O)[C@H](O)[C@H]3O[C@@H]3O[C@H](C)[C@@H](O)[C@H](OC(=O)[C@@H](C)CC)[C@H]3O)[C@@H](OC(=O)[C@@H](C)CC)[C@H](O[C@H]3[C@@H]4O[C@H]5[C@H](O[C@H](CCC)CCCCCCC[C@H](O[C@@H]6O[C@H](C)[C@@H](O)[C@H](O)[C@H]6O)CC(=O)O[C@H]3[C@H](O)[C@@H](COC(C)=O)O4)O[C@H](C)[C@@H](O)[C@@H]5O)O[C@H]2C)[C@@H]1O`, the IC50 with MCF7 [1], with MCF7 [2] and with MCF7 [3] was less than 0.00064 µg/mL each time. Moreover, the “fold change (FC)” value is recorded as greater than 1593 with MCF7 [4], greater than 1906.3 in the experiment on MCF7 [5] and 73.4 in the experiment with MCF7 [6].

Regarding `CC[C@]1(O)C[C@@H]2CN(CCc3c([nH]c4ccccc34)[C@@](C(=O)OC)(c3cc4c(cc3OC)N(C)[C@H]3[C@@](O)(C(=O)OC)[C@H](OC(C)=O)[C@]5(CC)C=CCN6CC[C@]43[C@@H]65)C2)C1` [VINBLASTINE], the figures for the IC50 with MCF7 [1] and in the experiment on MCF7 [2] were 1.02 µg/mL (≈ 1.26 µM) and 1.22 µg/mL, respectively.
